We go through 12 molecules from ChEMBL document CHEMBL5104156, “Development of subtype-selective covalent ligands for the adenosine A2B receptor by tuning the reactive group” (RSC Med Chem, 2022).

Calls of active or inactive are those of the source. The calls are words filed in the database; no cut-off is given here.

Common to all, as to type: cell membranes
In assay [1] the target is T1, Adenosine receptor A2b (Homo sapiens, UniProt P29275).
T1 sequence (P29275 whole entry): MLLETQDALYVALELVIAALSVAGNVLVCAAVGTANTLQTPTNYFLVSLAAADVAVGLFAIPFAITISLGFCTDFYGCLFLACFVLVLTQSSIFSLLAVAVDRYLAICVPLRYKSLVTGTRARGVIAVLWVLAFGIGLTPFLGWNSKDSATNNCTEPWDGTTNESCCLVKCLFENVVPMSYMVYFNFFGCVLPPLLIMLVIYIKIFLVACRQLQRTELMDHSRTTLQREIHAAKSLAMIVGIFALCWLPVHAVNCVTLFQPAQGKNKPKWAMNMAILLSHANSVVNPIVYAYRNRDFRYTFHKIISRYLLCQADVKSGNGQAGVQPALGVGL
Nature of the assay: Displacement of [3H]PSB-603 from human adenosine A2B receptor expressed in CHO cell membrane and measured after 0.5 hrs by radioligand displacement assay.

Assay [2] deals with T1, Adenosine receptor A2b. The assay can be described thus: Displacement of [3H]PSB-603 from human adenosine A2B receptor expressed in CHO cell membrane preincubated for 4 hrs followed by [3H]PSB-603 addition and measured after 0.5 hrs by radioligand displacement assay. (Loss of bound radioactivity is the signal in a displacement assay; it reports binding, not function.)
Assay [3] deals with T2, Adenosine receptor A2b (Homo sapiens) (UniProt P29275).
T2 sequence (whole entry): T1 sequence (P29275 whole entry)
The assay can be described thus: Ratio of Ki for displacement of [3H]PSB-603 from human adenosine A2B receptor expressed in CHO cell membrane to Ki for displacement of [3H]PSB-603 from human adenosine A2B receptor expressed in CHO cell membrane preincubated for 4hrs. In outline: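 CHO-spap-hA2BAR membranes (30 µg protein) in 50 mM Tris-HCl pH 7.4 with 0.1% CHAPS. Nonspecific binding was set with 10 µM ZM241385. Filtration was followed by scintillation counting.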

For assay [4], the target named is Adenosine receptor A2a (Homo sapiens) (UniProt P29274). Nature of the assay: Displacement of [3H]ZM241385 from human adenosine A2A receptor expressed in HEK293 cell membrane at 1 uM and measured after 0.5 hrs by radioligand displacement assay.
Assay [5] deals with T3, Adenosine receptor A1 (Homo sapiens) (UniProt P30542).
T3 sequence (whole entry): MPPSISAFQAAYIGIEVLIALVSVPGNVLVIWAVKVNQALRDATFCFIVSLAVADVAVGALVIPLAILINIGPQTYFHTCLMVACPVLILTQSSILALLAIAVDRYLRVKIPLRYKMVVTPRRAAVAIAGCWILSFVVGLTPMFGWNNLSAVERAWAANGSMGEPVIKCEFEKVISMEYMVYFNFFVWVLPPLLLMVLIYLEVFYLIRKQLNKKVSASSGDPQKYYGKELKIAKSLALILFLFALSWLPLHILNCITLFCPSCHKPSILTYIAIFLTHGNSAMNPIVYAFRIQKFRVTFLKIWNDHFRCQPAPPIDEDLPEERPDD
Nature of the assay: Displacement of [3H]DPCPX from human adenosine A1 receptor expressed in CHO cell membrane at 1 uM and measured after 0.5 hrs by radioligand displacement assay.

The target in assay [6] is T3, Adenosine receptor A1 (Homo sapiens). The assay can be described thus: Displacement of [3H]DPCPX from human adenosine A1 receptor expressed in CHO cell membrane at 1 uM preincubated for 4 hrs followed by [3H]DPCPX addition and measured after 0.5 hrs by radioligand displacement assay. As to conditions: time 4.5 hrs.
Assay [7] concerns the target Adenosine receptor A2a (Homo sapiens) (UniProt P29274). Nature of the assay: Displacement of [3H]ZM241385 from human adenosine A2A receptor expressed in HEK293 cell membrane at 1 uM preincubated for 4 hrs followed by [3H]ZM241385 addition and measured after 0.5 hrs by radioligand displacement assay. The following applies: time 4.5 hrs.
In assay [8] the target is T4, Adenosine receptor A3 (Homo sapiens) (UniProt P0DMS8).
T4 sequence (whole entry): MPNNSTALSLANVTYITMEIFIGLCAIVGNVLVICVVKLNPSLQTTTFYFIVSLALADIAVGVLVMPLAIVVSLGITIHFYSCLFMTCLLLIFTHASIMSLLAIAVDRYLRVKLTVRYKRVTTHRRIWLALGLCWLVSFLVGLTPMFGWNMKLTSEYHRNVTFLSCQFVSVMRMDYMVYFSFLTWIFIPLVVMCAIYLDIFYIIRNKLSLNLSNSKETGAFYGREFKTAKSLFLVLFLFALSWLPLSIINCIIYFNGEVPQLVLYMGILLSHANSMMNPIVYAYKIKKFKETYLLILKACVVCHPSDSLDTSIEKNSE
The assay can be described thus: Displacement of [3H]PSB-11 from human adenosine A3 receptor expressed in CHO cell membrane at 1 uM and measured after 0.5 hrs by radioligand displacement assay.

For assay [9], the target named is T4, Adenosine receptor A3 (Homo sapiens). Nature of the assay: Displacement of [3H]PSB-11 from human adenosine A3 receptor expressed in CHO cell membrane at 1 uM preincubated for 4 hrs followed by [3H]PSB-11 addition and measured after 0.5 hrs by radioligand displacement assay. The following applies: time 4.5 hrs.
The target of assay [10] is T2, Adenosine receptor A2b (Homo sapiens). The assay can be described thus: Displacement of [3H]PSB-603 from human adenosine A2B receptor expressed in CHO cell membrane assessed as covalent adduct formation at 1 uM preincubated followed by 4 times washing treatment and then with [3H]PSB-603 exposure by radioligand displacement assay. The essentials: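 CHO-spap-hA2BAR membranes (80 µg protein) were shaken 2 h at 25 °C with ligand, added as a 1 µM solution, in 0.1% CHAPS/50 mM Tris-HCl pH 7.4. The washed set was pelleted, resuspended and shaken 10 min at 25 °C, repeated three times; an unwashed set was kept for comparison. Both sets then had [3H]PSB-603 (1.5 nM solution) added for 2 h at 25 °C, with nonspecific binding set by 10 µM ZM241385. Filtration, then scintillation counting.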

In general, Ki refers to the dissociation constant of the complex between target and ligand, obtained from inhibition or displacement.

Sequence of Adenosine receptor A2a (Homo sapiens) (P29274 whole entry): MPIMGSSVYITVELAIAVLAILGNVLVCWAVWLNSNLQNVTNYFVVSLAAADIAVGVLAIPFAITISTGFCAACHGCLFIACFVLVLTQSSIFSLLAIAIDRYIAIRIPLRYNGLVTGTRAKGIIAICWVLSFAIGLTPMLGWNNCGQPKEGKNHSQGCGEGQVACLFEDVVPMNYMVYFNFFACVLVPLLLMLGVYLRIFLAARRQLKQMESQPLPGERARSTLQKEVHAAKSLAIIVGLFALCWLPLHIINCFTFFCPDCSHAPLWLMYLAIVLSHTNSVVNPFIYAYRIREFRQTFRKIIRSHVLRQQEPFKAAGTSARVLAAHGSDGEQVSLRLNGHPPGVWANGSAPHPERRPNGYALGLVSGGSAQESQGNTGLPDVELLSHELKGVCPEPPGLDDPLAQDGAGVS

As for `CCCn1c(=O)c2[nH]c(-c3cccc(S(=O)(=O)F)c3)nc2n(CCC)c1=O`, the values for the Ki on Adenosine receptor A2b [1] and at Adenosine receptor A2b [2] were 0.955 µM and 0.158 µM, respectively. In assay [3], the Ratio Ki worked out at 7.1. Moreover, the Activity in [4] came to 19%; in [5], 52%; in assay [6], 61%; in [7] it was 23%; in assay [8] it was 30%; in [9], 43%.

As for `CCCn1c(=O)[nH]c2nc(-c3ccc(OS(=O)(=O)F)cc3)[nH]c2c1=O`, the inhibition constant Ki on Adenosine receptor A2b [1] was 0.0117 µM; at Adenosine receptor A2b [2], 0.0055 µM. Besides, in assay [3], the Ratio Ki was 2.2. In addition, the Activity in assay [4] was 35%; in assay [5], 17%; in assay [6], 12%; in [7], 24%; in [8], 8%; in [9], 8%. Also, the outcome in [10] was Active.

Regarding `CCCn1c(=O)[nH]c2nc(-c3ccc(N=C=S)cc3)[nH]c2c1=O`, the Ki was 0.00214 µM at Adenosine receptor A2b [1] and 0.000661 µM at Adenosine receptor A2b [2]. Further, in [3], the Ratio Ki is 3.4. In addition, the Activity in assay [4] is 25%; in assay [5], 51%; in assay [6] it was 97%; in assay [7] it was 27%; in assay [8], 15%; in assay [9], 66%.

For `CCCn1c(=O)c2[nH]c(-c3cccc(N=C=S)c3)nc2n(CCC)c1=O`, the Ki at Adenosine receptor A2b [1] is 0.617 µM; on Adenosine receptor A2b [2] it was 0.049 µM. In addition, in assay [3], the Ratio Ki is 19.3. Moreover, the Activity in assay [4] turned out to be 47%; in assay [5], 73%; in [6], 96%; in [7], 34%; in [8] it was 89%; in assay [9], 100%.

Regarding `CCCn1c(=O)[nH]c2nc(-c3cccc(N=C=S)c3)[nH]c2c1=O`, the figures for the inhibition constant (Ki) at Adenosine receptor A2b [1] and on Adenosine receptor A2b [2] were 0.11 µM and 0.00282 µM, respectively. Moreover, in assay [3], the Ratio Ki was 74.3. Besides, the Activity in assay [4] is 0%; in assay [5], 7%; in assay [6] it was 16%; in assay [7] it was 6%; in assay [8], 58%; in assay [9] it was 95%.

On to `CCCn1c(=O)[nH]c2nc(-c3cccc(OS(=O)(=O)F)c3)[nH]c2c1=O`, for which the Ki at Adenosine receptor A2b [1] is 0.141 µM; at Adenosine receptor A2b [2] it was 0.0708 µM. Further, the Ratio Ki in assay [3] turned out to be 1.6. In addition, the Activity in assay [4] was 2%; in assay [5], 6%; in assay [6], 1%; in assay [7], 0%; in assay [8] it was 14%; in [9], 5%.

As to `CCCn1c(=O)c2[nH]c(-c3ccc(S(=O)(=O)F)cc3)nc2n(CCC)c1=O`, the Ki at Adenosine receptor A2b [1] was 0.0603 µM; on Adenosine receptor A2b [2], 0.0024 µM. For the same molecule, the Ratio Ki in [3] came to 27.3. Moreover, the Activity in assay [4] amounted to 54%; in [5], 61%; in [6] it was 69%; in [7], 55%; in [8] it was 12%; in assay [9] it was 5%.

For the molecule `CCCn1c(=O)[nH]c2nc(-c3ccc(S(=O)(=O)F)cc3)[nH]c2c1=O`, the inhibitory constant (Ki) was 0.00794 µM at Adenosine receptor A2b [1] and 0.000676 µM at Adenosine receptor A2b [2]. Also, the Ratio Ki in [3] is 12.1. The Activity in [4] worked out at 52%; in [5], 29%; in assay [6], 41%; in [7], 43%; in assay [8], 7%; in [9], 9%. Further, in assay [10], the outcome was Active.

For `CCCn1c(=O)c2[nH]c(-c3ccc(N=C=S)cc3)nc2n(CCC)c1=O`, the inhibition constant Ki at Adenosine receptor A2b [1] was 0.024 µM; on Adenosine receptor A2b [2] it was 0.00324 µM. For the same molecule, the Ratio Ki in assay [3] turned out to be 7.7. The Activity is 40% in assay [4]; 77% in assay [5]; 92% in assay [6]; 39% in [7]; 48% in [8]; 96% in assay [9].

As to `CCCn1c(=O)c2[nH]c(-c3ccc(OS(=O)(=O)F)cc3)nc2n(CCC)c1=O`, the Ki at Adenosine receptor A2b [1] is 0.049 µM; at Adenosine receptor A2b [2] it was 0.0513 µM. Besides, the Ratio Ki in [3] worked out at 1. Besides, the Activity in assay [4] was determined as 63%; in [5], 79%; in assay [6] it was 85%; in [7], 69%; in assay [8] it was 47%; in assay [9], 49%.

For the molecule `CCCn1c(=O)[nH]c2nc(-c3cccc(S(=O)(=O)F)c3)[nH]c2c1=O`, the results for the inhibition constant (Ki) on Adenosine receptor A2b [1] and on Adenosine receptor A2b [2] were 0.132 µM and 0.0132 µM, respectively. For the same molecule, the Ratio Ki in assay [3] worked out at 10.2. Also, the Activity stood at 20% in assay [4]; 6% in [5]; 36% in [6]; 6% in assay [7]; 14% in assay [8]; 10% in assay [9].

Consider `CCCn1c(=O)c2[nH]c(-c3cccc(OS(=O)(=O)F)c3)nc2n(CCC)c1=O`, for which the inhibition constant Ki is 0.562 µM on Adenosine receptor A2b [1] and 0.525 µM at Adenosine receptor A2b [2]. Also, the Ratio Ki in assay [3] is 1.2. For the same molecule, the Activity in [4] is 13%; in assay [5], 76%; in assay [6], 77%; in [7], 12%; in [8] it was 64%; in [9] it was 58%.
